Source: ChEMBL document CHEMBL4330187, “Synthesis of 5-Thio-α-GalCer Analogues with Fluorinated Acyl Chain on Lipid Residue and Their Biological Evaluation” (2019)
The source made the active and inactive calls. The calls are words filed in the database; no cut-off is given here.

How the values were obtained:
[1] = system: Mus musculus; assay: Immunomodulatory activity in C57BL/6 mouse assessed as increase in IFN-gamma secretion in serum at 100 ug/kg, ip by ELISA; format: functional, organism-based
Procedure, shortened: (§1)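 Glycolipid given once i.p. to B6 mice at 100 μg/kg in 0.1 mL vehicle. Serum IL-4 and IFN-γ followed over time after injection, three mice per group, each serum sampled individually. IFN-γ/IL-4 selectivity expressed two ways: ratio of areas under the time–concentration curves, and ratio of peak (maximum) production.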

[2] = system: Mus musculus; assay: Immunomodulatory activity in C57BL/6 mouse assessed as increase in IL-4 secretion in serum at 100 ug/kg, ip by ELISA; format: functional, organism-based; procedure, shortened: as §1
[3] = system: Mus musculus; assay: Immunomodulatory activity in C57BL/6 mouse assessed as serum IFNgamma/IL-4 maximum productivity ratio at 100 ug/kg, ip by ELISA; format: functional; procedure, shortened: as §1
[4] = system: Mus musculus; assay: Immunomodulatory activity in C57BL/6 mouse assessed as serum IFNgamma/IL-4 AUC ratio at 100 ug/kg, ip by ELISA; format: functional; procedure, shortened: as §1
[5] = system: Mus musculus; assay: Immunomodulatory activity in C57BL/6 mouse assessed as increase in IL-4 secretion in serum at 100 ug/kg, ip after 3 hrs by ELISA; format: functional, organism-based; procedure, shortened: as §1

SMILES	Activity [1]	Activity [2]	Ratio [3]	Ratio [4]	Activity [5]
CCCCCCCCCCCCCC[C@@H](O)[C@@H](O)[C@H](CO[C@H]1O[C@H](CO)[C@H](O)[C@H](O)[C@H]1O)NC(=O)C(F)(F)C(F)(F)C(F)(F)C(F)(F)C(F)(F)C(F)(F)C(F)(F)C(F)(F)C(F)(F)C(F)(F)C(F)(F)C(F)(F)C(F)(F)F	inactive	inactive	–	–	–
CCCCCCCCCCCCCC[C@@H](O)[C@@H](O)[C@H](CO[C@H]1S[C@H](CO)[C@H](O)[C@H](O)[C@H]1O)NC(=O)C(F)(F)C(F)(F)C(F)(F)C(F)(F)C(F)(F)C(F)(F)C(F)(F)F	–	–	9	26.7	–
CCCCCCCCCCCCCC[C@@H](O)[C@@H](O)[C@H](CO[C@H]1O[C@H](CO)[C@H](O)[C@H](O)[C@H]1O)NC(=O)C(F)(F)C(F)(F)C(F)(F)C(F)(F)C(F)(F)C(F)(F)C(F)(F)F	–	–	3.4	5.8	–
CCCCCCCCCCCCCC[C@@H](O)[C@@H](O)[C@H](CO[C@H]1S[C@H](CO)[C@H](O)[C@H](O)[C@H]1O)NC(=O)C(F)(F)C(F)(F)C(F)(F)C(F)(F)C(F)(F)C(F)(F)C(F)(F)C(F)(F)C(F)(F)C(F)(F)C(F)(F)C(F)(F)C(F)(F)F	–	–	0.59	0.58	–
CCCCCCCCCCCCCC[C@@H](O)[C@@H](O)[C@H](CO[C@H]1S[C@H](CO)[C@H](O)[C@H](O)[C@H]1O)NC(=O)CCCCCCC(F)(F)F	inactive	inactive	–	–	–
CCCCCCCCCCCCCCCCCCCCCCCCCC(=O)N[C@@H](CO[C@H]1O[C@H](CO)[C@H](O)[C@H](O)[C@H]1O)[C@H](O)[C@H](O)CCCCCCCCCCCCCC [RGI-7000]	Active	–	2.8	12.1	Active
CCCCCCCCCCCCCC[C@@H](O)[C@@H](O)[C@H](CO[C@H]1O[C@H](CO)[C@H](O)[C@H](O)[C@H]1O)NC(=O)CCCCCCC(F)(F)F	inactive	inactive	–	–	–
